Reference: ChEMBL document CHEMBL1137547, “Synthesis and antifungal activities of novel 2-aminotetralin derivatives” (2007)
≈ marks a conversion by molar mass, not a printed value.

How the values were obtained:
Type in all cases: functional
Candida parapsilosis = assay: Antifungal activity against Candida parapsilosis after 24 hrs; settings: Lodderomyces parapsilosis
In short: (§1)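 Candida yeasts were tested by NCCLS microdilution in RPMI 1640 buffered with 0.165 M MOPS and incubated at 35 °C. Compounds were dissolved in DMSO and serially diluted in medium. Isolates came from ATCC or the clinic. The MIC was read at 24 h as the lowest concentration achieving ≥80% growth inhibition versus the control.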

Fonsecaea compacta = assay: Antifungal activity against Fonsecaea compacta
In short: (§2)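 NCCLS broth serial dilution in RPMI 1640 buffered with 0.165 M MOPS. Compounds were dissolved in DMSO and serially diluted in medium. Strains came from ATCC or clinical isolates. The growth MIC for filamentous fungi was read at 7 d, taken as the lowest concentration giving ≥80% turbidity inhibition versus the growth control.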

Aspergillus fumigatus = assay: Antifungal activity against Aspergillus fumigatus; in short: as §2
Microsporum = assay: Antifungal activity against Microsporum gypseum
In short: (§3)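 Dermatophytes were tested by NCCLS serial dilution in RPMI 1640 with 0.165 M MOPS and incubated at 28 °C. Compounds were dissolved in DMSO and diluted in medium. Strains came from ATCC or clinical isolates. The MIC was read at 7 d as the lowest concentration reducing turbidity by ≥80% relative to the drug-free control.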

Trichophyton rubrum = assay: Antifungal activity against Trichophyton rubrum; in short: as §3
Candida albicans = assay: Antifungal activity against Candida albicans after 24 hrs; in short: as §1
Cryptococcus neoformans = assay: Antifungal activity against Cryptococcus neoformans after 72 hrs
In short: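 Cryptococcus neoformans was tested by NCCLS serial dilution in MOPS-buffered (0.165 M) RPMI 1640 at 35 °C. Compounds were dissolved in DMSO and diluted in medium. The MIC was read at 72 h as the lowest concentration giving turbidity inhibition of ≥80% relative to the growth control.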

Structure (SMILES)	MIC (Candida parapsilosis) [µM]	MIC (Fonsecaea compacta) [µM]	MIC (Aspergillus fumigatus) [µM]	MIC (Microsporum) [µM]	MIC (Trichophyton rubrum) [µM]	MIC (Candida albicans) [µM]	MIC (Cryptococcus neoformans) [µM]
CCCCCCCCCCN1CCc2cc(O)c(O)cc2C1	0.5 (≈ 0.153 µg/mL)	16 (≈ 4.89 µg/mL)	16 (≈ 4.89 µg/mL)	> 64	1 (≈ 0.305 µg/mL)	> 64	1 (≈ 0.305 µg/mL)
Oc1ccc2c(c1)CC(Nc1ccc(Cl)cc1)CC2 (configuration not stated)	32 (≈ 8.76 µg/mL)	32 (≈ 8.76 µg/mL)	64 (≈ 17.5 µg/mL)	4 (≈ 1.1 µg/mL)	2 (≈ 0.548 µg/mL)	> 64	16 (≈ 4.38 µg/mL)
Oc1cccc2c1CC(Nc1ccc(Cl)cc1)CC2 (configuration not stated)	32 (≈ 8.76 µg/mL)	64 (≈ 17.5 µg/mL)	> 64	8 (≈ 2.19 µg/mL)	8 (≈ 2.19 µg/mL)	16 (≈ 4.38 µg/mL)	32 (≈ 8.76 µg/mL)
CCCCNC1CCc2cccc(O)c2C1 (configuration not stated)	> 64	> 64	> 64	64 (≈ 14 µg/mL)	> 64	> 64	> 64
CCCCCCCCNC1CCc2cccc(OC)c2C1 (configuration not stated)	32 (≈ 9.26 µg/mL)	8 (≈ 2.32 µg/mL)	32 (≈ 9.26 µg/mL)	8 (≈ 2.32 µg/mL)	4 (≈ 1.16 µg/mL)	16 (≈ 4.63 µg/mL)	16 (≈ 4.63 µg/mL)
NC1CCc2c(O)cccc2C1 (configuration not stated)	> 64	32 (≈ 5.22 µg/mL)	> 64	> 64	> 64	> 64	> 64
NC1CCc2cc(O)ccc2C1 (configuration not stated)	> 64	32 (≈ 5.22 µg/mL)	> 64	> 64	> 64	> 64	> 64
NC1CCc2ccc(O)cc2C1 (configuration not stated)	> 64	32 (≈ 5.22 µg/mL)	> 64	> 64	> 64	> 64	> 64
CCCCCCCCNC1CCc2cccc(O)c2C1 (configuration not stated)	8 (≈ 2.2 µg/mL)	4 (≈ 1.1 µg/mL)	–	4 (≈ 1.1 µg/mL)	8 (≈ 2.2 µg/mL)	2 (≈ 0.551 µg/mL)	8 (≈ 2.2 µg/mL)
COc1ccc2c(c1)CCC(N)C2 (configuration not stated)	> 64	> 64	> 64	> 64	64 (≈ 11.3 µg/mL)	> 64	> 64
CCCCCCCCNC1CCc2c(O)cccc2C1 (configuration not stated)	64 (≈ 17.6 µg/mL)	8 (≈ 2.2 µg/mL)	> 64	8 (≈ 2.2 µg/mL)	4 (≈ 1.1 µg/mL)	8 (≈ 2.2 µg/mL)	32 (≈ 8.81 µg/mL)
CCCCCCCCCNC1CCc2ccc(OC)cc2C1 (configuration not stated)	4 (≈ 1.21 µg/mL)	2 (≈ 0.607 µg/mL)	16 (≈ 4.86 µg/mL)	4 (≈ 1.21 µg/mL)	0.0625 (≈ 0.019 µg/mL)	0.25 (≈ 0.0759 µg/mL)	4 (≈ 1.21 µg/mL)
CCCCCCCCCNC1CCc2cccc(OC)c2C1 (configuration not stated)	1 (≈ 0.303 µg/mL)	2 (≈ 0.607 µg/mL)	16 (≈ 4.86 µg/mL)	64 (≈ 19.4 µg/mL)	2 (≈ 0.607 µg/mL)	0.5 (≈ 0.152 µg/mL)	4 (≈ 1.21 µg/mL)
CCCCCCCCCNC1CCc2c(O)cccc2C1 (configuration not stated)	32 (≈ 9.26 µg/mL)	4 (≈ 1.16 µg/mL)	64 (≈ 18.5 µg/mL)	8 (≈ 2.32 µg/mL)	4 (≈ 1.16 µg/mL)	1 (≈ 0.289 µg/mL)	8 (≈ 2.32 µg/mL)
CCCCCCCCCNC1CCc2cccc(O)c2C1 (configuration not stated)	8 (≈ 2.32 µg/mL)	4 (≈ 1.16 µg/mL)	16 (≈ 4.63 µg/mL)	4 (≈ 1.16 µg/mL)	4 (≈ 1.16 µg/mL)	1 (≈ 0.289 µg/mL)	8 (≈ 2.32 µg/mL)
CCCCCCCCCCNC1CCc2cc(OC)ccc2C1 (configuration not stated)	8 (≈ 2.54 µg/mL)	8 (≈ 2.54 µg/mL)	> 64	4 (≈ 1.27 µg/mL)	1 (≈ 0.318 µg/mL)	0.25 (≈ 0.0794 µg/mL)	16 (≈ 5.08 µg/mL)
CCCCCCCCCCNC1CCc2ccc(O)cc2C1 (configuration not stated)	4 (≈ 1.21 µg/mL)	2 (≈ 0.607 µg/mL)	32 (≈ 9.71 µg/mL)	4 (≈ 1.21 µg/mL)	0.25 (≈ 0.0759 µg/mL)	1 (≈ 0.303 µg/mL)	1 (≈ 0.303 µg/mL)
CCCCCCCCCCCCNC1CCc2c(cccc2OC)C1 (configuration not stated)	16 (≈ 5.53 µg/mL)	8 (≈ 2.76 µg/mL)	> 64	16 (≈ 5.53 µg/mL)	0.5 (≈ 0.173 µg/mL)	8 (≈ 2.76 µg/mL)	8 (≈ 2.76 µg/mL)
NC1CCc2cccc(O)c2C1 (configuration not stated)	> 64	32 (≈ 5.22 µg/mL)	> 64	> 64	> 64	> 64	> 64
CCCCNC1CCc2c(cccc2OC)C1 (configuration not stated)	> 64	> 64	> 64	> 64	64 (≈ 14.9 µg/mL)	> 64	> 64
CCCCNC1CCc2ccc(OC)cc2C1 (configuration not stated)	64 (≈ 14.9 µg/mL)	4 (≈ 0.933 µg/mL)	> 64	64 (≈ 14.9 µg/mL)	4 (≈ 0.933 µg/mL)	64 (≈ 14.9 µg/mL)	> 64
CCCCCCCCCCCCNC1CCc2ccc(OC)cc2C1 (configuration not stated)	1 (≈ 0.346 µg/mL)	8 (≈ 2.76 µg/mL)	16 (≈ 5.53 µg/mL)	2 (≈ 0.691 µg/mL)	2 (≈ 0.691 µg/mL)	2 (≈ 0.691 µg/mL)	1 (≈ 0.346 µg/mL)

Structure (SMILES)	MIC (Candida parapsilosis) [µM]	MIC (Fonsecaea compacta) [µM]	MIC (Aspergillus fumigatus) [µM]	MIC (Microsporum) [µM]	MIC (Trichophyton rubrum) [µM]	MIC (Candida albicans) [µM]	MIC (Cryptococcus neoformans) [µM]
CCCCCCCCCCCCNC1CCc2cccc(OC)c2C1 (configuration not stated)	16 (≈ 5.53 µg/mL)	8 (≈ 2.76 µg/mL)	32 (≈ 11.1 µg/mL)	64 (≈ 22.1 µg/mL)	4 (≈ 1.38 µg/mL)	4 (≈ 1.38 µg/mL)	16 (≈ 5.53 µg/mL)
CCCCCCCCCCCCNC1CCc2cc(O)ccc2C1 (configuration not stated)	8 (≈ 2.65 µg/mL)	4 (≈ 1.33 µg/mL)	> 64	8 (≈ 2.65 µg/mL)	2 (≈ 0.663 µg/mL)	1 (≈ 0.332 µg/mL)	2 (≈ 0.663 µg/mL)
CCCCNC1CCc2c(O)cccc2C1 (configuration not stated)	> 64	64 (≈ 14 µg/mL)	> 64	> 64	64 (≈ 14 µg/mL)	> 64	> 64
CCCCNC1CCc2cc(O)ccc2C1 (configuration not stated)	> 64	> 64	> 64	> 64	64 (≈ 14 µg/mL)	> 64	> 64
CCCCCCCCCCCCNC1CCc2cccc(O)c2C1 (configuration not stated)	32 (≈ 10.6 µg/mL)	8 (≈ 2.65 µg/mL)	32 (≈ 10.6 µg/mL)	> 64	4 (≈ 1.33 µg/mL)	16 (≈ 5.3 µg/mL)	32 (≈ 10.6 µg/mL)
COc1cccc2c1CC(Nc1ccc(Cl)cc1)CC2 (configuration not stated)	> 64	> 64	> 64	32 (≈ 9.21 µg/mL)	> 64	> 64	> 64
CCCCCCCCCCNC1CCc2cccc(OC)c2C1 (configuration not stated)	2 (≈ 0.635 µg/mL)	1 (≈ 0.318 µg/mL)	16 (≈ 5.08 µg/mL)	2 (≈ 0.635 µg/mL)	1 (≈ 0.318 µg/mL)	0.25 (≈ 0.0794 µg/mL)	1 (≈ 0.318 µg/mL)
CCCCCCCCCCCCNC1CCc2ccc(O)cc2C1 (configuration not stated)	> 64	32 (≈ 10.6 µg/mL)	> 64	4 (≈ 1.33 µg/mL)	1 (≈ 0.332 µg/mL)	16 (≈ 5.3 µg/mL)	32 (≈ 10.6 µg/mL)
CCCCCCCCNC1CCc2c(cccc2OC)C1 (configuration not stated)	16 (≈ 4.63 µg/mL)	4 (≈ 1.16 µg/mL)	16 (≈ 4.63 µg/mL)	> 64	8 (≈ 2.32 µg/mL)	8 (≈ 2.32 µg/mL)	16 (≈ 4.63 µg/mL)
CCCCCCCCNC1CCc2ccc(OC)cc2C1 (configuration not stated)	32 (≈ 9.26 µg/mL)	4 (≈ 1.16 µg/mL)	64 (≈ 18.5 µg/mL)	8 (≈ 2.32 µg/mL)	4 (≈ 1.16 µg/mL)	1 (≈ 0.289 µg/mL)	16 (≈ 4.63 µg/mL)
CCCCNC1CCc2cccc(OC)c2C1 (configuration not stated)	> 64	0.25 (≈ 0.0583 µg/mL)	64 (≈ 14.9 µg/mL)	32 (≈ 7.47 µg/mL)	16 (≈ 3.73 µg/mL)	> 64	> 64
Oc1ccc2c(c1)CCC(Nc1ccc(Cl)cc1)C2 (configuration not stated)	32 (≈ 8.76 µg/mL)	32 (≈ 8.76 µg/mL)	64 (≈ 17.5 µg/mL)	4 (≈ 1.1 µg/mL)	0.25 (≈ 0.0684 µg/mL)	> 64	16 (≈ 4.38 µg/mL)
COc1cccc2c1CCC(N)C2 (configuration not stated)	> 64	64 (≈ 11.3 µg/mL)	> 64	> 64	8 (≈ 1.42 µg/mL)	> 64	> 64
COc1cccc2c1CC(N)CC2 (configuration not stated)	> 64	> 64	> 64	> 64	64 (≈ 11.3 µg/mL)	> 64	> 64
CCCCCCCCCCCCNC1CCc2cc(OC)ccc2C1 (configuration not stated)	32 (≈ 11.1 µg/mL)	64 (≈ 22.1 µg/mL)	> 64	> 64	4 (≈ 1.38 µg/mL)	4 (≈ 1.38 µg/mL)	4 (≈ 1.38 µg/mL)
CCCCCCCCCCCCNC1CCc2c(O)cccc2C1 (configuration not stated)	> 64	> 64	> 64	2 (≈ 0.663 µg/mL)	32 (≈ 10.6 µg/mL)	4 (≈ 1.33 µg/mL)	> 64
CCCCNC1CCc2cc(OC)ccc2C1 (configuration not stated)	> 64	> 64	> 64	> 64	64 (≈ 14.9 µg/mL)	64 (≈ 14.9 µg/mL)	64 (≈ 14.9 µg/mL)
CCCCNC1CCc2ccc(O)cc2C1 (configuration not stated)	> 64	64 (≈ 14 µg/mL)	> 64	64 (≈ 14 µg/mL)	> 64	> 64	> 64
CCCCCCCCNC1CCc2ccc(O)cc2C1 (configuration not stated)	32 (≈ 8.81 µg/mL)	8 (≈ 2.2 µg/mL)	> 64	4 (≈ 1.1 µg/mL)	8 (≈ 2.2 µg/mL)	4 (≈ 1.1 µg/mL)	16 (≈ 4.41 µg/mL)
CCCCCCCCCNC1CCc2ccc(O)cc2C1 (configuration not stated)	16 (≈ 4.63 µg/mL)	8 (≈ 2.32 µg/mL)	64 (≈ 18.5 µg/mL)	8 (≈ 2.32 µg/mL)	4 (≈ 1.16 µg/mL)	1 (≈ 0.289 µg/mL)	8 (≈ 2.32 µg/mL)
Oc1cccc2c1CCC(Nc1ccc(Cl)cc1)C2 (configuration not stated)	8 (≈ 2.19 µg/mL)	16 (≈ 4.38 µg/mL)	64 (≈ 17.5 µg/mL)	0.5 (≈ 0.137 µg/mL)	2 (≈ 0.548 µg/mL)	2 (≈ 0.548 µg/mL)	8 (≈ 2.19 µg/mL)
COc1ccc2c(c1)CC(N)CC2 (configuration not stated)	> 64	> 64	> 64	> 64	64 (≈ 11.3 µg/mL)	> 64	> 64
